What was measured:
MCF7 = test: Cytotoxicity against human MCF7 cells assessed as reduction in number of viable cells after 72 hrs by fluorescence assay; assay type: functional, cell-based; conditions: MCF7, 72 h
How it was run: (§1)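 Three-fold compound dilutions tested in triplicate on cultured cells for 72 h. Viable cells detected by adding Calcein AM and reading fluorescence at 485/538 nm (ex/em).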

HCT-116 = test: Cytotoxicity against human HCT116 cells assessed as reduction in number of viable cells after 72 hrs by fluorescence assay; assay type: functional, cell-based; conditions: HCT-116, 72 h; how it was run: as §1
CCRF-CEM = test: Cytotoxicity against human CEM cells assessed as reduction in number of viable cells after 72 hrs by fluorescence assay; assay type: functional, cell-based; how it was run: as §1
[1] = target: Cyclin-dependent kinase 2/cyclin E1 (Homo sapiens, UniProt P24941); test: Inhibition of CDK2/Cyclin E (unknown origin) expressed in Sf9 cells using histone H1 as substrate
G-361 = test: Cytotoxicity against human G361 cells assessed as reduction in number of viable cells after 72 hrs by fluorescence assay; assay type: functional, cell-based; conditions: G-361, 72 h; how it was run: as §1
HOS = test: Cytotoxicity against human HOS cells assessed as reduction in number of viable cells after 72 hrs by fluorescence assay; assay type: functional, cell-based; how it was run: as §1
K562 = test: Cytotoxicity against human K562 cells assessed as reduction in number of viable cells after 72 hrs by fluorescence assay; assay type: functional, cell-based; conditions: K562, 72 h; how it was run: as §1
[2] = target: Cyclin-dependent kinase 5/CDK5 activator 1 (Homo sapiens, UniProt Q00535); test: Inhibition of CDK5/P35 (unknown origin) using histone H1 as substrate; assay type: protein-complex assay
[3] = target: Cyclin-dependent kinase 7/ cyclin H (Homo sapiens, UniProt P50613); test: Inhibition of CDK7/CyclinH/MAT1 (unknown origin) using (YSPTSPS)2KK as substrate; assay type: protein-complex assay
How it was run: (§2)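 Buffer was 60 mM HEPES-NaOH pH 7.5, 3 mM MgCl2, 3 mM MnCl2, vanadate, DTT and PEG. Reactions were stopped with H3PO4 and spotted on P-81 paper, which was then washed. Radioactivity was imaged; IC50 taken from dose–response curves.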

CDK9/cyclin T1 = CDK9/cyclin T1 (Homo sapiens, UniProt P50750); test: Inhibition of CDK9/CyclinT1 (unknown origin) using (YSPTSPS)2KK as substrate; assay type: protein-complex assay; how it was run: as §2
Chain of CDK9/cyclin T1 (O60563 whole entry): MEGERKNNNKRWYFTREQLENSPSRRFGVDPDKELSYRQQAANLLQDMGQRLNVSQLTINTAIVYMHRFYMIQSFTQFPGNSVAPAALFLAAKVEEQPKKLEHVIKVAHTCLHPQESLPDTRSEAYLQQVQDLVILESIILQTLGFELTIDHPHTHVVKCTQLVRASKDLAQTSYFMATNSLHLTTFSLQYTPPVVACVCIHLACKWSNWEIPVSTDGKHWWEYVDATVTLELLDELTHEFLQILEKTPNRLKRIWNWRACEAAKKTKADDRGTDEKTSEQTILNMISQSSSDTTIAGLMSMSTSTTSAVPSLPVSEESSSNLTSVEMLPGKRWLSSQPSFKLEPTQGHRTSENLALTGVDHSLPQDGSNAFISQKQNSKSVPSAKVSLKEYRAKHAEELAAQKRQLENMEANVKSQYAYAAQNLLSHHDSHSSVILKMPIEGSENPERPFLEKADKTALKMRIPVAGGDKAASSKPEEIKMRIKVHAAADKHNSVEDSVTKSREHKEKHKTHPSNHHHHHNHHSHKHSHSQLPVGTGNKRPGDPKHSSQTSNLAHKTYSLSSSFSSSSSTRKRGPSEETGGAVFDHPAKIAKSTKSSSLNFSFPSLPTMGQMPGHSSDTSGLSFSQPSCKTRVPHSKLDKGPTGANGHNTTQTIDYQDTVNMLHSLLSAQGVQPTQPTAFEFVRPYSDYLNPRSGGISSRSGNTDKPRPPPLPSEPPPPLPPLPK
Chain of CDK9/cyclin T1 (P50750 whole entry): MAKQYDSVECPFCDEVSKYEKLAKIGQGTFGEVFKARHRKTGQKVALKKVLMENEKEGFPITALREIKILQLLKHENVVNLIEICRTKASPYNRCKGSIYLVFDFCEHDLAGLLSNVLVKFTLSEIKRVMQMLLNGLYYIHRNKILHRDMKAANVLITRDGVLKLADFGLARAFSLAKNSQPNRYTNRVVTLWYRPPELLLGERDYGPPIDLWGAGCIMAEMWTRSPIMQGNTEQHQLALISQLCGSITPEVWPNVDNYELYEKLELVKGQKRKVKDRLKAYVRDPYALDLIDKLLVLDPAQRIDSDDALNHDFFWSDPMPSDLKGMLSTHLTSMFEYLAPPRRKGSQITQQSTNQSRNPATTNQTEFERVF

Chain of Cyclin-dependent kinase 5/CDK5 activator 1 (Q00535 whole entry): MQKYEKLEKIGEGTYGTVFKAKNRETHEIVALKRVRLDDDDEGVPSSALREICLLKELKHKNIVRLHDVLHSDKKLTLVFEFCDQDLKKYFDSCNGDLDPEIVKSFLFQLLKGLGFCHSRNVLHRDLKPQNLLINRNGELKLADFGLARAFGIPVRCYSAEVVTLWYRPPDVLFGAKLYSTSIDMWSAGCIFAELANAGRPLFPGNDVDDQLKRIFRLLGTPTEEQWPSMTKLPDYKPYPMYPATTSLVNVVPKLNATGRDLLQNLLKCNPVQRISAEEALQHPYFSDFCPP
Chain of Cyclin-dependent kinase 5/CDK5 activator 1 (Q15078 whole entry, further chain): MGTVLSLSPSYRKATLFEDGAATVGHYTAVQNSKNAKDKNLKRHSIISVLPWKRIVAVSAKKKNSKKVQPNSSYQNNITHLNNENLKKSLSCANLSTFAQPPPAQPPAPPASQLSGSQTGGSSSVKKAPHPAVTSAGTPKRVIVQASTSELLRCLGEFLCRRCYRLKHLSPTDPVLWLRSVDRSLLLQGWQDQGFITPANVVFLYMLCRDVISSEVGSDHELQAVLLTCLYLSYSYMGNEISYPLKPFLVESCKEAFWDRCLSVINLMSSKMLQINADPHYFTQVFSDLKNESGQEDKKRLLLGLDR
Chain of Cyclin-dependent kinase 7/ cyclin H (P51946 whole entry): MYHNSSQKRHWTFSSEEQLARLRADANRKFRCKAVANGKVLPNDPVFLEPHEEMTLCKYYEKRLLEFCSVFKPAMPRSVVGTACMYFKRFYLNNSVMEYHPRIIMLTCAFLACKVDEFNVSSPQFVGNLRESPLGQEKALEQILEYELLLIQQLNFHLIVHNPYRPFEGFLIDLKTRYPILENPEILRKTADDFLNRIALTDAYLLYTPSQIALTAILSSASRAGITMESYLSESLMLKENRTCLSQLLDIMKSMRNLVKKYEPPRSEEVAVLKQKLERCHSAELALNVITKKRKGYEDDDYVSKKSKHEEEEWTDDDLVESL
Chain of Cyclin-dependent kinase 7/ cyclin H (P50613 whole entry): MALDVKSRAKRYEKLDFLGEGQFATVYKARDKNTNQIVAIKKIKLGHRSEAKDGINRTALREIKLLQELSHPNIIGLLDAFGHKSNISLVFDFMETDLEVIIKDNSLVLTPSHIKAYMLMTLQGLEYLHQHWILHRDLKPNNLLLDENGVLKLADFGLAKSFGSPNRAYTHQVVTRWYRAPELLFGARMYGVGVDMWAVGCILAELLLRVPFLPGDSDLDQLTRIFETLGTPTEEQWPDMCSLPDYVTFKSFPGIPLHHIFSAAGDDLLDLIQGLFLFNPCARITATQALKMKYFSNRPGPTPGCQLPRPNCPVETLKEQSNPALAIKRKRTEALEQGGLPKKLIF

Row | Compound | IC50 (MCF7) [µM] | IC50 (HCT-116) [µM] | IC50 (CCRF-CEM) [µM] | IC50 [1] [µM] | IC50 (G-361) [µM] | IC50 (HOS) [µM] | IC50 (K562) [µM] | IC50 [2] [µM] | IC50 [3] [µM] | IC50 (CDK9/cyclin T1) [µM]
1 | CC[C@H](CO)Nc1nc(NCc2cccc(OC)c2O)c2ncn(C(C)C)c2n1 | 12.6 | 12.3 | 16.6 | 0.06 | 22 | 14.8 | 54.8 | – | – | –
2 | CC(C)n1cnc2c(NCc3cc(Cl)ccc3O)nc(NC3CCC(N)CC3)nc21 (centres undefined) | 1.8 | 2.4 | 3.3 | 0.025 | 2.4 | 2.2 | 2.4 | 0.125 | 0.16 | 0.039
3 | CC[C@H](CO)Nc1nc(NCc2cc(Cl)ccc2O)c2ncn(C(C)C)c2n1 | 4.6 | 5.4 | 3.7 | 0.0094 | 4.3 | 5 | 3.2 | 0.15 | – | 0.285
4 | COc1cccc(CNc2nc(N3CCNCC3)nc3c2ncn3C(C)C)c1O | 8.3 | 22.5 | 27.5 | 0.63 | 18.9 | 30.6 | 14.2 | – | – | –
5 | CC[C@@H](CO)Nc1nc(NCc2cccc(OC)c2O)c2ncn(C(C)C)c2n1 | 5.3 | 8.7 | 10.7 | 0.059 | 7.8 | 5.9 | 15.4 | – | – | –
6 | COc1ccc(CNc2nc(N3CCNCC3)nc3c2ncn3C(C)C)cc1 | 3.53 | 11.5 | 10.8 | 0.89 | 10.1 | 5.1 | 5.3 | – | – | –
7 | COc1ccc(CNc2nc(N3CCN(C)CC3)nc3c2ncn3C(C)C)cc1 | 12 | 13.4 | 13.1 | 0.89 | 13.9 | 11.2 | 11.9 | – | – | –
8 | CC(C)[C@H](Nc1nc(NCc2ccccc2N)c2ncn(C(C)C)c2n1)C(C)(C)O | 12.8 | 11.8 | 13.1 | 0.07 | 18.7 | 42.7 | 39.8 | 0.675 | 0.29 | 0.845
9 | CC(C)n1cnc2c(NCc3cc(Cl)ccc3O)nc(NCC(C)(C)O)nc21 | 2.7 | 4 | 3.9 | 0.019 | 4.3 | 4.4 | 5.1 | 0.069 | 0.435 | –
10 | CC[C@H](CO)Nc1nc(NCc2ccccc2O)c2ncn(C(C)C)c2n1 [OLOMOUCINE II] | 9.1 | 4.1 | 7.4 | – | 9.2 | 10.6 | 23 | – | – | 0.815
11 | CC(C)n1cnc2c(NCc3ccccc3N)nc(NCCC(C)(C)O)nc21 | 100 | 100 | 100 | 0.79 | 100 | 100 | 100 | > 5 | – | > 5
12 | CC(C)n1cnc2c(NCc3cc(Cl)ccc3O)nc(NC3CCC(O)CC3)nc21 (centres undefined) | 2.6 | 13.2 | 3.2 | 0.061 | 8.2 | 6.4 | 2.4 | 0.55 | 0.54 | 0.91
13 | CC(C)n1cnc2c(NCc3ccccc3O)nc(NCCC(C)(C)O)nc21 | 65.9 | 64.1 | 34.6 | 0.26 | 52.2 | 45.5 | 47.3 | 4.49 | – | > 5
14 | CC(C)CNc1nc(NCc2ccccc2O)c2ncn(C(C)C)c2n1 | 14.1 | 22.2 | 13.6 | 0.22 | 15.7 | 23.9 | 10.8 | 2.36 | – | 3.13
15 | CC(C)n1cnc2c(NCc3ccccc3N)nc(NCC(C)(C)O)nc21 | 13.5 | 12.9 | 12.6 | 0.02 | 12.6 | 16.9 | 34 | 0.74 | 1.2 | 1.24
16 | CC(C)n1cnc2c(NCc3ccc(O)cc3)nc(N3CCNCC3)nc21 | 4.1 | 9.3 | 13.4 | 0.34 | 12.4 | 6.5 | 9.3 | – | – | –
17 | CC[C@H](CO)Nc1nc(NCc2ccc(N)cc2)c2ncn(C(C)C)c2n1 | 18.1 | 23.8 | 22.6 | – | 26 | 29.4 | 71.5 | – | – | –
18 | CC[C@@H](Nc1nc(NCc2cc(F)ccc2O)c2ncn(C(C)C)c2n1)C(C)O (mixture of isomers) | 1.8 | 1.8 | 1.6 | 0.0118 | 1.9 | 2.4 | 2.9 | 0.067 | 0.18 | 0.1
19 | CC(C)n1cnc2c(NCc3cc(Cl)ccc3O)nc(N[C@@H](C)C(C)(C)O)nc21 | 1.4 | 1.8 | 2.5 | 0.0243 | 1.2 | 1.8 | 2 | – | – | –
20 | CC[C@H](CO)Nc1nc(NCc2ccccc2)c2ncn(C(C)C)c2n1 [SELICICLIB] | 12.3 | 14.4 | 16.3 | – | 22.4 | 24.3 | 45.5 | – | – | –
21 | CC[C@H](CO)Nc1nc(NCc2cccc(OC)c2OC)c2ncn(C(C)C)c2n1 | 21 | 29.5 | 38 | 0.031 | 46.6 | 67.5 | 40.1 | – | – | –
22 | CC[C@H](CO)Nc1nc(NCc2cc(F)ccc2O)c2ncn(C(C)C)c2n1 | 3.6 | 4.8 | 3.9 | 0.019 | 6.5 | 4.5 | 4.1 | 0.24 | – | 0.106
